Bioassay records from PubChem.
MEKK2mut PB1 HTS: MEK5 binding signal on mutant MEKK2 PB1, primary screen, biochemical, multiplex bead flow cytometry, Alexa488-MEK5 | Alexa488-MEK5 binding to MEKK2 mutant | percent response, % at 10 µM | 290,000 compounds, 0.35% hits | AID 1530, 2009; in the data active = percent response above about 24%, passing the limit was not always enough
Efflux pump mplx: inhibitors of Candida efflux pumps in yeast, primary screen, S. cerevisiae, Nile Red, multiplex; S. cerevisiae Candida pump triplex; inhibition, % at 10 µM; 330,000 compounds, 0.44% hits;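 active = plate passing quality check with inhibition over a set limit, or well fluorescence over plate mean plus 4 SD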;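 note: Nile Red retained in pooled yeast measured as flow cytometry median fluorescence; 0% = buffer negative control and 100% = Enniatin B positive control; higher means more Nile Red kept so more efflux inhibition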
ABCG2 inh: ABCG2 efflux pump inhibitors, primary screen, multiplex with ABCB1, IgMXP3 cells, flow cytometry; inhibition, % at 6.6 µM; AID 1325, 2008; Broad substrate specificity ATP-binding cassette transporter ABCG2 (Homo sapiens), Q9UNQ0; JC-1 efflux; 190,000 compounds, 0.1% hits;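 active = inhibition above 80%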;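 note: 0% = DMSO and 100% = nicardipine control wells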
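Measure – % inhibition of efflux relative to nicardipine and DMSO · Test system – ABCG2 IgMXP3 and barcoded ABCB1 CCRF-Adr cell mix · Control set – nicardipine as high control, DMSO as low control · Compound – one concentration, 6.6 µM final · Signal – flow cytometry of retained JC-1 fluorescence · Timing – 10 min exposure at 25 °C with rotation, no wash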
MEKK2wt PB1 HTS: modulators of MEK5 binding to wildtype MEKK2, primary screen, biochemical, multiplex bead flow cytometry, Alexa488-MEK5; Mitogen-activated protein kinase kinase kinase 2 (Homo sapiens), Q9Y2U5; Alexa488-MEK5 binding to MEKK2 WT; actives lie on both sides; binding response (% of control), % at 10 µM; 290,000 compounds, 1.1% hits; in the data active = binding response below about 67% or above about 130%
MEKK3 PB1 HTS: modulators of MEKK3-MEK5 PB1 binding, primary screen, biochemical, wildtype MEKK3, multiplex bead flow cytometry, Alexa488-MEK5. Mitogen-activated protein kinase kinase kinase 3 (Homo sapiens), Q99759. bead-based flow cytometry, Alexa488-MEK5 binding to MEKK3; actives lie on both sides; 0 = blocked by unlabeled MEK5, 100 = vehicle. binding response (% of control), % at 10 µM. 290,000 compounds, 1.4% hits. AID 1529, 2009;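 active = binding response more than 3 SD above or below the average of its plate-row segment, actives on both sides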;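 note: Alexa488 bead fluorescence after subtracting the streptavidin-only scavenger bead signal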
Target sequence (Q99759 whole entry, looked up): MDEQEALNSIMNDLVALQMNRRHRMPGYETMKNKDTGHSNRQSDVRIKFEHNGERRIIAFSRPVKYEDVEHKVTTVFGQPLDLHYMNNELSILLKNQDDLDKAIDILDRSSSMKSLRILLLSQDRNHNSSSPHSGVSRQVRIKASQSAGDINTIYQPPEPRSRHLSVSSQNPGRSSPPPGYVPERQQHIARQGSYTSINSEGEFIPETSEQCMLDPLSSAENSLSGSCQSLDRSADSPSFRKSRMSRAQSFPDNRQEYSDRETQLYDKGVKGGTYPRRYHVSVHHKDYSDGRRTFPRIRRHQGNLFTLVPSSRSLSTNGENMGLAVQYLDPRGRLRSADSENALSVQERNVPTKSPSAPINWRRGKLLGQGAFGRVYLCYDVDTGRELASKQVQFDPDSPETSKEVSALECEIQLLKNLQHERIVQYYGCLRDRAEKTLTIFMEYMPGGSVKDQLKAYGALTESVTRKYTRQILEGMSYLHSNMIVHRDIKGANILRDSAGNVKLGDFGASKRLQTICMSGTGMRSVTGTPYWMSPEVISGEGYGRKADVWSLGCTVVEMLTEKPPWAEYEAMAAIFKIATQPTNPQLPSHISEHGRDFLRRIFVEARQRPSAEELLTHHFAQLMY
ABCB1 inh: ABCB1 efflux pump inhibitors, primary screen, cell-based, multiplex, flow cytometry, ABCG2 counter-screen; CCRF-Adr cells, JC-1 efflux; AID 1326, 2008; inhibition, % at 6.6 µM; 190,000 compounds, 0.067% hits; in the data active = inhibition above about 40%;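 note: 0% = vehicle and 100% = reference inhibitor; higher value means more JC-1 retained so stronger ABCB1 efflux block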
MEKK2wt confirm: modulators of MEK5 binding to wildtype MEKK2, confirmation, biochemical, single concentration, multiplex bead flow cytometry; AID 1892, 2009; binding response (% of control), % at 10 µM; 5,900 compounds, 2.4% hits; Alexa488-MEK5 binding to MEKK2 WT; actives lie on both sides; shares compounds with MEKK3 PB1 HTS; in the data active = binding response below about 16% or above about 210%; inactive = in between
MEKK2mut-MEK5: mutant MEKK2 PB1-MEK5 binding signal retest – biochemical, single concentration, multiplex bead flow cytometry, confirmation; shares compounds with MEKK3 PB1 HTS; Alexa488-MEK5 binding to MEKK2 mutant; percent response, % at 10 µM; 5,900 compounds, 2% hits; in the data active = percent response mostly above about 71%, no sharp cut-off; inactive = mostly below about 38%;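 note: higher means compound restores mutant binding toward wildtype level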
MEKK3-MEK5 inh: MEKK3 wild-type PB1 binding to MEK5, inhibitors, confirmation, biochemical, bead multiplex flow cytometry, single concentration, wildtype | shares compounds with MEKK3 PB1 HTS | Alexa488-MEK5 binding to MEKK3; hits give low values | binding response (% of control), % at 10 µM | 5,900 compounds, 1.8% hits | AID 1894, 2009;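 active = binding response below 72% of control, or above a set upper limit, though filed actives all read lower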;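 note: 100% = DMSO only wells and 0% = binding blocked by excess unlabeled MEK5; lower values mean stronger disruption of MEK5 binding to MEKK3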
* = called active by the depositor; x = no result given; [ ] = remark or other dose. Shown are actives, neighbours in structure and some others; about 2.5% of the full set was active somewhere.

SMILES	MEKK2mut PB1 HTS	Efflux pump mplx	ABCG2 inh	MEKK2wt PB1 HTS	MEKK3 PB1 HTS	ABCB1 inh	MEKK2wt confirm	MEKK2mut-MEK5	MEKK3-MEK5 inh
COC(=O)c1[nH]c2cccc(OC)c2c1NC(=O)CCN1CCSCC1	4.0	0.1	x	102.0	105.0	x	x	x	x
CCOC(=O)C1CCN(C(=O)c2cc(S(=O)(=O)N3CCOCC3)c(Cl)cc2Cl)CC1	-4.0	0.0	-0.7	92.0	82.0*[inhibitor]	0.5	107.0	3.0	104.0
CC(=O)c1c(C)[nH]c(C(=O)COC(=O)CCSc2ccccc2)c1C	1.0	-0.1	4.9	113.0	155.0*	0.6	94.0	-6.0	102.0
CCCCC1=CC2=C(c3ccco3)C(=O)C(C)(OC(=O)c3ccc(OC)cc3)C(=O)C2=CN1CCN1CCOCC1 (centres undefined)	6.0	0.5	x	142.0*	95.0	x	108.0	2.0	94.0
COC(=O)C1=C(C)NC(=O)NC1c1ccc(-c2ccc(Cl)cc2)o1 (centres undefined)	-1.0	0.0	4.1	4.0*[inhibitor]	94.0	0.8	108.0	6.0	108.0
Cn1cccc1-c1nc2ccccc2[nH]1	-1.0	-0.2	x	102.0	101.0	x	x	x	x
COC(=O)/C(=C(/F)SCC(C)=O)C(F)(F)F	1.0	-0.1	-1.0	99.0	93.0	0.0	x	x	x
CC1(C(=O)OCC(=O)Nc2nc(-c3ccc(F)c(F)c3)cs2)CC1(Cl)Cl (centres undefined)	-3.0	0.6	x	106.0	101.0	x	x	x	x
COc1ccc(-n2c(SCC(C)=O)nc3sc(C)c(C)c3c2=O)cc1	9.0	-0.3	x	110.0	107.0	x	x	x	x
CCc1cccc(C)c1NC(=S)NCC(c1cccnc1)N1CCOCC1 (centres undefined)	0.0	-0.2	10.5	106.0	144.0*	0.4	100.0	0.0	103.0
CN(CC(=O)NCCc1ccc(F)cc1)Cc1cccc(Cl)c1	-28.0	-0.1	-0.2	6.0*[inhibitor]	5.0*[inhibitor]	0.9	108.0	9.0	108.0
CC(C)CCNC(=O)c1ccc(Cl)c(NC(=O)c2ccccc2F)c1	-11.0	-0.1	2.4	86.0	97.0	0.6	x	x	x
O=[N+]([O-])c1ccc(Nc2cccc(F)c2)nc1	-5.0	0.2	2.6	93.0	93.0	0.2	x	x	x
Cc1ccc(Nc2nc(CSc3nnc(-c4ccc(F)cc4)n3C)cs2)cc1	-8.0	-0.2	4.6	3.0*[inhibitor]	1.0*[inhibitor]	1.2	99.0	-1.0	100.0
CCOc1ccc(/C=C/c2nc(C#N)c(NCCCN(C)C)o2)cc1	26.0*	-0.1	x	140.0*	113.0	x	103.0	9.0	101.0
Cc1c(Cl)cccc1NC(=O)Cc1ccc([N+](=O)[O-])cc1	-12.0	-0.1	3.8	95.0	99.0	0.7	x	x	x
N=c1c2c(ncn1CCN1CCOCC1)Oc1ccc3ccccc3c1C2c1ccccc1 (centres undefined)	15.0	0.1	12.4	141.0*	106.0	3.2	124.0	4.0	101.0
O=C(CCCc1ccccc1)N=C1SC2CS(=O)(=O)CC2N1c1ccccc1F (centres undefined)	8.0	0.0	x	105.0	104.0	x	x	x	x
O=C(Nc1cc(C(F)(F)F)ccc1Cl)C(NCc1ccccc1)c1ccccc1 (centres undefined)	-1.0	-0.1	12.0	107.0	101.0	1.2	x	x	x
CC(NC(=O)Nc1ccc(F)cc1)C(c1cccs1)N1CCCC1 (centres undefined)	1.0	0.3	-5.5	117.0	142.0*	-0.3	109.0	3.0	105.0
CCN(CC)c1ccc(C(=O)O)cc1	5.0	0.4	-5.8	109.0	102.0	0.1	x	x	x
C/C(=N\NC(=O)c1ccncc1)c1cc2ccccc2oc1=O	-1.0	0.3	-4.0	105.0	110.0	-0.2	x	x	x
O=C(/C(=C(\[O-])c1ccccc1)[n+]1ccc2ccccc2c1)c1ccccc1	4.0	0.2	0.3	102.0	128.0*	0.1	102.0	1.0	104.0
CC(=O)c1cccc(NC(=O)CCC2CCCC2)c1	-21.0	-0.1	3.8	2.0*[inhibitor]	2.0*[inhibitor]	0.4	103.0	1.0	101.0
COc1ccc(OCc2cc(C(=O)O)c(C)o2)cc1	-2.0	0.1	x	101.0	99.0	x	x	x	x
SMILES	MEKK2mut PB1 HTS	Efflux pump mplx	ABCG2 inh	MEKK2wt PB1 HTS	MEKK3 PB1 HTS	ABCB1 inh	MEKK2wt confirm	MEKK2mut-MEK5	MEKK3-MEK5 inh
Cc1cc(OCC(=O)OCC(=O)NC2CCCC2)ccc1Cl	x	0.2	x	x	x	x	x	x	x
N#Cc1nc(COc2ccccc2F)oc1NCCCn1ccnc1	-26.0	0.0	12.2	2.0*[inhibitor]	1.0*[inhibitor]	0.1	97.0	2.0	93.0
CCOc1ccc(NC(=O)CSc2nccn(-c3ccc4c(c3)OCCO4)c2=O)cc1	x	0.0	x	x	x	x	x	x	x
CCOC(=O)c1c(C)n(C)c2ccc(OC)c(NC(=O)CN3CCN(C4CCCCC4)CC3)c12	-5.0	0.1	1.7	102.0	99.0	0.1	x	x	x
CC(=O)Nc1ccc(S(=O)(=O)NCC(=O)Nc2ccc3c(c2)OCO3)cc1	x	-0.1	x	x	x	x	x	x	x
Cc1cccc(-c2nc3ccccc3c(=O)n2NC(=O)c2cccs2)c1	14.0	-0.1	1.3	113.0	104.0	0.5	x	x	x
C=CCN(C#N)c1nc(OC)nc(N2CCCC2)n1	11.0	0.1	0.9	130.0	130.0*	0.3	85.0	-7.0	80.0
